What is called half-life is how long it takes for the measured level to halve.

Molecules are shown by their SMILES. Calls of active or inactive are those of the source. No cut-off for these calls is given here.

One compound from ChEMBL document CHEMBL4680165, “β-Lactams with antiproliferative and antiapoptotic activity in breast and chemoresistant colon cancer cells” (Eur J Med Chem, 2020) can be followed below.

Data set [1] relates to HT-29. As to the kind of experiment: Cell cycle arrest in human HT-29 cells assessed as accumulation at G2/M phase at 1 uM measured by PI staining based flow cytometry analysis. As to conditions: TDE = time-dependent effect. The data set is classed as functional. The method in brief: (§1)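 Cells (1 × 10^5/well) were treated at 1 µM for 24, 48 and 72 h; vehicle was 0.1% v/v ethanol. Cells were trypsinised, fixed in ice-cold 70% ethanol overnight at −20 °C, then stained with PI (50 µg/mL) plus DNase-free RNase A (50 µg/mL) at 37 °C for 30 min. DNA content of 10,000 cells per group was read by flow cytometry at 488 nm.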
In general terms: A flow cytometer gives signals particle by particle.

Data set [2] deals with HT-29. Put plainly: Induction of apoptosis in human HT29 cells assessed as cell apoptosis at 1 uM after 24 hrs by Annexin V-FITC and propidium iodide staining based flow cytometry. In kind it is functional. The method in brief: (§2)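 HT-29 cells were treated at 1 µM for 24, 48 and 72 h against an untreated control. Cells were stained with Annexin V in binding buffer (HEPES pH 7.4, NaCl, CaCl2) for 30 min on ice in the dark, washed, resuspended in PI-containing buffer and read at once by flow cytometry. Quadrants: early apoptotic, late apoptotic, necrotic (Annexin V−/PI+).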

The subject of data set [3] is HT-29. Put plainly: Antiangiogenic activity in human HT-29 cells assessed as increase in IL-1RA secretion at 5 uM after 24 hrs by ELISA. In kind it is functional, cell-based. The method in brief:
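HT-29 cells at 5 x 10^4 per well, cultured 24 h and then exposed to 5 µM compound. Conditioned medium collected on ice and stored at -80 °C. Cytokines and angiogenic, vascular-injury and chemokine factors measured by multiplex panels with overnight supernatant incubation (Angiogenesis Panel 1 and Vascular Injury Panel 2 same day). Medium undiluted except 1:4 for Vascular Injury Panel 2. Secretion normalised to lysate protein by BCA.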
A general note: ELISA stands for enzyme-linked immunosorbent assay.

Data set [4] relates to MCF7. Put plainly: Cell cycle arrest in human MCF7 cells assessed as accumulation at G2/M phase at 1 uM measured after 72 hrs by PI staining based flow cytometry analysis (reference value: 24 %). The data set is classed as functional. The method in brief:
as §1

The target in data set [5] is T1, UDP-glucuronosyltransferases (UGTs) (Homo sapiens, UniProt O60656+O75310+O75795+P06133+P0DTE4+P0DTE5+P16662+P19224+P22309+P22310+P35503+P35504+P36537+P54855+Q6UWM9+Q9BY64+Q9HAW7+Q9HAW8+Q9HAW9). Put plainly: Metabolic stability in human liver microsomes assessed as UGT-mediated N-glucuronidation by measuring intrinsic clearance at 3 uM measured up to 45 mins by LC-MS/MS analysis. In kind it is ADME. As to conditions: liver microsomes, read-out: CLH. The method in brief:
(§3)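 Pooled human liver microsomes (0.5 mg/mL protein final) with alamethicin (25 µg/mg) in 0.1 M phosphate pH 7.4, compound 3 µM final (0.25% DMSO), preincubated 37 °C. Reaction started with UDPGA (1 mM final). Sampled at 0, 5, 15, 30, 45 min into methanol, analysed by LC-MS/MS. Minus-UDPGA control run 45 min. Single incubations; t½ and CLint taken from the elimination rate constant.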
(In general: Liver microsomes are vesicles of endoplasmic reticulum, rich in cytochrome P450 enzymes.)

For data set [6], the target named is T1, UDP-glucuronosyltransferases (UGTs). Put plainly: Metabolic stability in human liver microsomes assessed as UGT-mediated N-glucuronidation by measuring half life at 3 uM measured up to 45 mins by LC-MS/MS analysis. The data set is classed as ADME. The following applies: liver microsomes. The method in brief:
as §3

Data set [7] deals with HT-29. As to the kind of experiment: Induction of apoptosis in human HT29 cells assessed as necrotic cells at 1 uM after 48 hrs by Annexin V-FITC and propidium iodide staining based flow cytometry (reference value: 3 %). In kind it is functional. The method in brief:
as §2

In data set [8] the test system is HT-29. As to the kind of experiment: Cell cycle arrest in human HT-29 cells assessed as accumulation at G2/M phase at 1 uM measured after 48 hrs by PI staining based flow cytometry analysis (reference value: 11 %). The data set is classed as functional. The method in brief:
as §1

Data set [9] has as its system MCF7. Put plainly: Induction of apoptosis in human MCF7 cells assessed as late apoptotic cells after 48 hrs by Annexin V-FITC and propidium iodide staining based flow cytometry. In kind it is functional, cell-based. The following applies: dose 10-1000 nM. The method in brief:
(§4)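 MCF-7 cells were seeded at 1 × 10^5 cells/mL and treated for 48 h at 0.01, 0.1 and 1 µM; vehicle was 0.1% v/v ethanol. Annexin V staining was done on ice in the dark for 30 min in HEPES/NaCl/CaCl2 binding buffer, followed by PI. Flow cytometry scored early apoptotic (Annexin V+/PI−) and late apoptotic (Annexin V+/PI+) cells; total apoptotic is Annexin V-positive cells.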

Data set [10] relates to MCF7. Put plainly: Induction of apoptosis in human MCF7 cells assessed as downregulation of survivin expression level at 0.05 to 0.5 uM after 48 to 72 hrs by Western blot analysis. The following applies: dose 0.05-0.5 µM, time 48-72 hrs. The data set is classed as functional, cell-based. The method in brief: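 MCF-7 cells (1 × 10^5 per flask) were treated at 0.05, 0.1 and 0.5 µM for 48 and 72 h; vehicle was 0.1% v/v ethanol. Lysis was in RIPA buffer with protease and phosphatase inhibitors. Equal protein (BCA) was run on 12% SDS-PAGE and blotted for Mcl-1, Bcl-2 and survivin, with GAPDH as loading control and ECL detection. Three independent experiments.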

The target in data set [11] is T2, Tubulin (Homo sapiens) (UniProt P68371+Q9H4B7+P0DPH7+P68366+Q13509+Q71U36+P04350+Q3ZCM7+P07437+P68363+Q9BQE3+Q6PEY2+Q13885+Q9BVA1+Q9BUF5). As to the kind of experiment: Induction of microtubule depolymerization in human MCF7 cells at 10 to 100 nM after 16 hrs by immunofluorescence staining based confocal microscopic analysis. In kind it is cell-based. As to conditions: dose 10-100 nM. The method in brief: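 MCF-7 cells seeded 1 × 10^5 cells/mL on chamber slides, exposed 16 h to vehicle [1% ethanol (v/v)] or test agent (0.01, 0.05, 0.1 µM). Fixed in 4% paraformaldehyde, permeabilised in 0.5% Triton X-100, blocked in 5% BSA, then stained with anti-α-tubulin-FITC (DM1A) 2 h rt, Alexa Fluor 488 1 h, DAPI mount. Confocal imaging; three independent experiments.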

Data set [12] addresses T2, Tubulin (Homo sapiens). As to the kind of experiment: Induction of microtubule depolymerization in human MCF7 cells assessed as induction of cell detachment and loss of radical distribution at 100 nM for 5 hrs by immunofluorescence staining based confocal microscopic analysis. The method in brief: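 MCF-7 cells were seeded at 1 × 10^5 cells/mL on chamber slides and treated at 0.01, 0.05 and 0.1 µM. Controls were vehicle (1% v/v ethanol), CA-4 (0.01 µM) and paclitaxel (1 µM). Cells were fixed and stained with anti-α-tubulin-FITC (DM1A) and Alexa Fluor 488, then counterstained with DAPI. Imaging was by confocal microscopy over three separate experiments.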

The target in data set [13] is T2, Tubulin (Homo sapiens). Put plainly: Binding affinity to tubulin in human MCF7 cells assessed as inhibition of tubulin-EBI adduct formation preincubated for 2 hrs followed by EBI addition and measured after 1.5 hrs by Western blotting analysis. The data set is classed as cell-based. The following applies: time 3.5 hrs. The method in brief: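 MCF-7 cells (5 × 10^4/well) were incubated overnight, then given vehicle (0.1% v/v ethanol) or compound at 10 µM for 2 h. Selected wells then received EBI (100 µM) for 1.5 h. Cells were washed in ice-cold PBS, lysed in Laemmli buffer and run on SDS-PAGE. Blots were probed for β-tubulin and the β-tubulin–EBI adduct, with GAPDH as loading control. Three independent experiments.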

Data set [14] deals with MCF7. As to the kind of experiment: Induction of apoptosis in human MCF7 cells assessed as total apoptotic cells at 1 uM after 48 hrs by Annexin V-FITC and propidium iodide staining based flow cytometry (reference value: 10 %). In kind it is functional. The method in brief:
as §4

Data set [15] has as its system MCF7. As to the kind of experiment: Cell cycle arrest in human MCF7 cells assessed as accumulation at G2/M phase at 1 uM measured after 48 hrs by PI staining based flow cytometry analysis (reference value: 24 %). The data set is classed as functional. The method in brief: as §1

Turning to `COc1ccc([C@H]2[C@H](O)C(=O)N2c2cc(OC)c(OC)c(OC)c2)cc1F`, the Activity entry with HT-29 [1] is “Tde”; with HT-29 [2], 21%; with MCF7 [4], 60%; with HT-29 [7], 11%; in the data set on HT-29 [8], 57%; in the data set on MCF7 [9], “Dose-dependent effect”. Further, the Activity in the data set with MCF7 [14] came to 35%; with MCF7 [15], 75%. Besides, the outcome in the data set with HT-29 [3], with MCF7 [10], at Tubulin (Homo sapiens) [11], at Tubulin (Homo sapiens) [12] and on Tubulin (Homo sapiens) [13] was Active. Further, the microsomal CLint at 3 µM in data set [5] stood at 14.2 µL/min/mg. The half-life at 3 µM in data set [6] is 1.63 h.
